Published values from different studies.
Compare with care: the assays were run in different laboratories.
Effect on: cell growth or viability

SMILES | cell line | test | setting | IC50
Nc1cccc2c1C(=O)N(C1CCC(=O)NC1=O)C2=O (centres unmarked) | TMD8 | CCK-8 | 7 days | > 20000 nM
O=C(Nc1ccc(Cl)cc1)Nc1nc2cc(-c3ccc4ncn(Cc5ccccc5)c(=O)c4c3)ccc2s1 | NCI-H1975 | MTT | 72 h | > 20000 nM
CCCCn1cnc2ccc(-c3ccc(NC(=O)Nc4ccc(Cl)cc4)nc3)cc2c1=O | NCI-H1975 | CCK-8 | 72 h | 2550 nM
O=C(NCCc1ccccc1)Nc1nc2cc(-c3ccc4ncn(CCN5CCOCC5)c(=O)c4c3)ccc2s1 | NCI-H1975 | MTT | 72 h | 3200 nM
CCCCC(=O)Nc1ccc(-c2ccc3ncn(CCC)c(=O)c3c2)cc1F | NCI-H1975 | CCK-8 | 72 h | 1680 nM
CCC(=O)Nc1nc2cc(-c3ccc4ncn(Cc5ccccc5)c(=O)c4c3)ccc2s1 | NCI-H1975 | MTT | 72 h | > 20000 nM
CC(C)(C)c1cnc(CSc2cnc(NC(=O)C3CCN(C(=O)CCCCCCCN4Cc5cc6c(cc5C4)C(=O)N(C4CCC(=O)NC4=O)C6=O)CC3)s2)o1 (centres unmarked) | A673 | MTT | – | 75.4 nM
Nc1nnc(-c2ccccc2O)cc1N1CC2CCC(C1)N2c1ccnc(F)c1 | HCC515 | ATP luminescence | 7 days | > 1000 nM
CCCn1cnc2ccc(-c3ccc(N4CCC(C)CC4=O)nc3)cc2c1=O (centres unmarked) | NCI-H1975 | CCK-8 | 72 h | > 10000 nM
COc1ccc(C[C@H](N)C(=O)N[C@H]2[C@@H](O)[C@H](n3cnc4c(N(C)C)ncnc43)O[C@@H]2CO)cc1 | HEK293 | resazurin | 72 h | 720 nM
CCCn1cnc2ccc(-c3ccc(NC(=O)CNCC)nc3)cc2c1=O | NCI-H1975 | CCK-8 | 72 h | 8790 nM
O=C(Nc1ccc(F)cc1)Nc1nc2cc(-c3ccc4ncn(CC(=O)N5CCOCC5)c(=O)c4c3)ccc2s1 | NCI-H1975 | MTT | 72 h | > 20000 nM
Nc1ccn([C@@H]2O[C@H](CO)[C@@H](O)C2(F)F)c(=O)n1 | HEK293 | MTT | 24 h | 24.2 µg/mL
CCCCn1cnc2ccc(-c3ccc(NC(=O)NCCC)nc3)cc2c1=O | NCI-H1975 | CCK-8 | 72 h | 8750 nM
O=C(Nc1ccc(F)cc1)Nc1nc2cc(-c3ccc4ncn(CCC5CCCCC5)c(=O)c4c3)ccc2s1 | NCI-H1975 | MTT | 72 h | 5970 nM
Cc1cnc(Nc2ccc(OCCN3CCCC3)cc2)nc1Nc1cccc(S(=O)(=O)NC(C)(C)C)c1 | SET-2 | CCK-8 | – | 1010 nM
CN(C)CCn1cnc2ccc(-c3ccc4sc(NC(=O)Nc5ccc(F)cc5)nc4c3)cc2c1=O | NCI-H1975 | MTT | 72 h | 1390 nM
Cc1cccc(NC(=O)Nc2ccc(-c3ccc4ncn(Cc5ccccc5)c(=O)c4c3)cn2)c1 | NCI-H1975 | CCK-8 | 72 h | > 10000 nM
Cc1ncsc1-c1ccc([C@H](C)NC(=O)[C@@H]2C[C@@H](O)CN2C(=O)[C@@H](NC(=O)CN2CCN(c3cc(-c4ccccc4O)nnc3N)CC2)C(C)(C)C)cc1 | HCC515 | ATP luminescence | 7 days | 182 nM
COc1cccc2c1C(=O)c1c(O)c3c(c(O)c1C2=O)C[C@@](O)(C(=O)CO)C[C@@H]3O[C@H]1C[C@H](N)[C@H](O)[C@H](C)O1 | Pfeiffer | – | 96 h | 90.7 nM
